Results: ChEMBL document CHEMBL4765453, “Phenanthrolinic analogs of quinolones show antibacterial activity against M. tuberculosis” (Eur J Med Chem, 2020)
≈ marks a conversion by molar mass, not a printed value. Calls of active or inactive are those of the source. The rule behind the calls is not given here.

Experiments:
[1] = test system: Mycobacterium tuberculosis; assay: Antitubercular activity against Mycobacterium tuberculosis H37Rv measured after 7 days by resazurin microtiter assay; assay type: functional; conditions: 168 h, time 7 day
Outline: (§1)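 Resazurin microtiter assay with two-fold drug dilutions in complete 7H9 broth. Exponential-phase cells are diluted to a final OD600 of 0.005 in 7H9 without Tween. Incubation is 7 days at 37°C, then 0.01% resazurin is added and plates are held 24 h more. MIC is the lowest concentration preventing the blue-to-pink change. Each MIC is determined three times in duplicate experiments.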

[2] = test system: Mycolicibacterium smegmatis; assay: Antibacterial activity against Mycobacterium smegmatis measured after 7 days by resazurin microtiter assay; assay type: functional; conditions: 168 h, time 7 day; outline: as §1
Mycolicibacterium aurum = assay: Antibacterial activity against Mycobacterium aurum measured after 7 days by resazurin microtiter assay; assay type: functional; conditions: 168 h, time 7 day; outline: as §1
Mycobacterium marinum = assay: Antibacterial activity against Mycobacterium marinum measured after 7 days by resazurin microtiter assay; assay type: functional; conditions: 168 h, time 7 day; outline: as §1
Pseudomonas aeruginosa = assay: Antibacterial activity against Pseudomonas aeruginosa measured after 7 days by resazurin microtiter assay; assay type: functional; conditions: 168 h, time 7 day
Acinetobacter baumannii = assay: Antibacterial activity against Acinetobacter baumannii measured after 7 days by resazurin microtiter assay; assay type: functional; conditions: 168 h, time 7 day
Klebsiella aerogenes = assay: Antibacterial activity against Enterobacter aerogenes measured after 7 days by resazurin microtiter assay; assay type: functional; conditions: 168 h, time 7 day
Enterobacter cloacae = assay: Antibacterial activity against Enterobacter cloacae measured after 7 days by resazurin microtiter assay; assay type: functional; conditions: 168 h, time 7 day
Staphylococcus aureus = assay: Antibacterial activity against Staphylococcus aureus measured after 7 days by resazurin microtiter assay; assay type: functional; conditions: 168 h, time 7 day
[3] = test system: Mycobacterium tuberculosis; assay: Antitubercular activity against Mycobacterium tuberculosis XDR measured after 7 days by resazurin microtiter assay; assay type: functional; conditions: 168 h, time 7 day; outline: as §1
[4] = test system: Escherichia coli ATCC 25922; assay: Inhibition of DNA gyrase in Escherichia coli ATCC 25922 assessed as elongation of bacterial cells at 2 ug/ml measured after 1.5 hrs by DAPI/FM 4-64 staining based confocal fluorescence microscopic analysis; conditions: dose 2.0 µg/ml
Outline: (§2)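 E. coli ATCC 25922 is grown in LB, and exponential cultures are treated 1.5 h at 37°C. Cells are washed in PBS, fixed 10 min in 4% PFA, and stained 20 min at room temperature with 2 µg/mL DAPI plus 1 µg/mL FM 4-64. Imaging is by confocal microscopy with a 60x oil objective.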

[5] = test system: Mycolicibacterium smegmatis; assay: Inhibition of DNA gyrase in Mycobacterium smegmatis assessed as elongation of bacterial cells at 2 ug/ml measured after 6 hrs by DAPI/FM 4-64 staining based confocal fluorescence microscopic analysis; conditions: dose 2.0 µg/ml
Outline: (§3)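 M. smegmatis is grown in 7H9, and exponential cultures are treated 6 h at 37°C. Cells are fixed 10 min in 4% PFA in PBS and stained 20 min at room temperature with 2 µg/mL DAPI and 1 µg/mL FM 4-64. Imaging is by confocal microscopy with a 60x oil objective.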

[6] = test system: Mycolicibacterium smegmatis; assay: Inhibition of DNA gyrase in Mycobacterium smegmatis assessed as segmentation of bacterial cells at 2 ug/ml measured after 6 hrs by DAPI/FM 4-64 staining based confocal fluorescence microscopic analysis; conditions: dose 2.0 µg/ml; outline: as §3
[7] = Solubility of compound in water; assay type: physicochemical; conditions: buffer
Klebsiella pneumoniae = assay: Antibacterial activity against Klebsiella pneumoniae measured after 7 days by resazurin microtiter assay; assay type: functional; conditions: 168 h, time 7 day
Vero = assay: Cytotoxicity against African green monkey Vero cells assessed as reduction in cell viability measured after 24 to 48 hrs by Celltiter-glo assay; assay type: cell-based, Chlorocebus sabaeus; conditions: chlorocebus sabaeus, vero; time 24-48 hrs
Outline: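 Vero cells are grown in DMEM with 10% FBS and seeded at 25000 cells/well. Compound is added at 1% final DMSO, with 24 and 48 h incubation. ATP is read by CellTiter-Glo luminescence. IC50 is the concentration giving a 50% drop in ATP signal versus the DMSO control.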

Macrophage = assay: Cytotoxicity against human macrophages assessed as reduction in cell viability measured after 6 days by Celltiter-glo assay; assay type: cell-based; conditions: human, macrophage, 144 h; time 6 day
Outline: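 Infected human macrophages, with or without drug, are incubated 6 days. Viability is checked by visual inspection and by CellTiter-Glo ATP luminescence.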

[8] = test system: Mycobacterium tuberculosis; assay: Antitubercular activity against Mycobacterium tuberculosis H37Rv infected in human macrophages assessed as intracellular bacterial load at 0.5 MIC measured after 6 days (reference value: 5.57 to 6.43 logCFU/ml); assay type: functional, Macrophage; conditions: time 6 day
[9] = test system: Mycobacterium tuberculosis; assay: Antitubercular activity against Mycobacterium tuberculosis H37Rv infected in human macrophages assessed as intracellular bacterial load at MIC measured after 6 days (reference value: 5.57 to 6.43 logCFU/ml); assay type: functional, Macrophage; conditions: time 6 day
[10] = test system: Mycobacterium tuberculosis; assay: Antitubercular activity against Mycobacterium tuberculosis H37Rv infected in human macrophages assessed as intracellular bacterial load at 2 times MIC measured after 6 days (reference value: 5.57 to 6.43 logCFU/ml); assay type: functional, Macrophage; conditions: time 6 day
[11] = test system: Mycobacterium tuberculosis; assay: Antitubercular activity against Mycobacterium tuberculosis H37Rv infected in human macrophages assessed as intracellular bacterial load at 4 times MIC measured after 6 days (reference value: 5.57 to 6.43 logCFU/ml); assay type: functional, Macrophage; conditions: time 6 day
[12] = test system: Escherichia coli ATCC 25922; assay: Inhibition of DNA gyrase in Escherichia coli ATCC 25922 assessed as elongation of bacterial cells at 2.5 ug/ml measured after 1.5 hrs by DAPI/FM 4-64 staining based confocal fluorescence microscopic analysis; conditions: dose 2.5 µg/ml; outline: as §2
[13] = test system: Escherichia coli ATCC 25922; assay: Inhibition of DNA gyrase in Escherichia coli ATCC 25922 assessed as appearance of filamentous bacterial cells at 2.5 ug/ml measured after 1.5 hrs by DAPI/FM 4-64 staining based confocal fluorescence microscopic analysis; conditions: dose 2.5 µg/ml; outline: as §2
[14] = test system: Escherichia coli ATCC 25922; assay: Inhibition of DNA gyrase in Escherichia coli ATCC 25922 assessed as change in DNA morphology at 2.5 ug/ml measured after 1.5 hrs by DAPI/FM 4-64 staining based confocal fluorescence microscopic analysis; conditions: dose 2.5 µg/ml; outline: as §2
[15] = test system: Mycolicibacterium smegmatis; assay: Inhibition of DNA gyrase in Mycobacterium smegmatis assessed as elongation of bacterial cells at 2.5 ug/ml measured after 6 hrs by DAPI/FM 4-64 staining based confocal fluorescence microscopic analysis; conditions: dose 2.5 µg/ml; outline: as §3
[16] = test system: Mycolicibacterium smegmatis; assay: Inhibition of DNA gyrase in Mycobacterium smegmatis assessed as segmentation of bacterial cells at 2.5 ug/ml measured after 6 hrs by DAPI/FM 4-64 staining based confocal fluorescence microscopic analysis; conditions: dose 2.5 µg/ml; outline: as §3

## NCC[C@H](O)C(=O)N[C@@H]1C[C@H](N)[C@@H](O[C@H]2O[C@H](CN)[C@@H](O)[C@H](O)[C@H]2O)[C@H](O)[C@H]1O[C@H]1O[C@H](CO)[C@@H](O)[C@H](N)[C@H]1O [AMIKACIN]
[1]
  MIC90: 1.83 µM (≈ 1.07 µg/mL)
[2]
  MIC90: 0.46 µM (≈ 0.269 µg/mL)
Mycolicibacterium aurum
  MIC90: 1.83 µM (≈ 1.07 µg/mL)
Mycobacterium marinum
  MIC90: 3.66 µM (≈ 2.14 µg/mL)
Pseudomonas aeruginosa
  MIC90: 3.66 µM (≈ 2.14 µg/mL)
Acinetobacter baumannii
  MIC90: 14.6 µM (≈ 8.57 µg/mL)

## CC1COc2c(N3CCN(C)CC3)c(F)cc3c(=O)c(C(=O)O)cn1c23 (centres undefined) [OFLOXACIN]
[1]
  MIC90: 1.73 µM (≈ 0.625 µg/mL)
[2]
  MIC90: 3.46 µM (≈ 1.25 µg/mL)
Mycolicibacterium aurum
  MIC90: 3.46 µM (≈ 1.25 µg/mL)
Mycobacterium marinum
  MIC90: 6.92 µM (≈ 2.5 µg/mL)
Pseudomonas aeruginosa
  MIC90: 6.92 µM (≈ 2.5 µg/mL)
Acinetobacter baumannii
  MIC90: 1.73 µM (≈ 0.625 µg/mL)
Klebsiella aerogenes
  MIC90: 0.22 µM (≈ 0.0795 µg/mL)
Enterobacter cloacae
  MIC90: 6.92 µM (≈ 2.5 µg/mL)
Staphylococcus aureus
  MIC90: 1.73 µM (≈ 0.625 µg/mL)
[3]
  MIC90: 27.6 µM (≈ 9.97 µg/mL)
[4]
  inhibition: Active
[5]
  inhibition: Active
[6]
  inhibition: Active

## CCOC(=O)c1cn(CC)c2c(cc(Br)c3cccnc32)c1=O
[1]
  MIC90: 318 µM (≈ 119 µg/mL)
[7]
  solubility: Insoluble

## CCn1cc(C(=O)Nc2ccccc2)c(=O)c2cc([N+](=O)[O-])c3cccnc3c21
[1]
  MIC90: 275 µM (≈ 107 µg/mL)
[7]
  solubility: Insoluble

## CCn1cc(C(=O)O)c(=O)c2cc(Br)c3cccnc3c21
[1]
  MIC90: 9.39 µM (≈ 3.26 µg/mL)
[7]
  solubility: Insoluble

## CCOC(=O)c1cn(C)c2c(ccc3cccnc32)c1=O
[1]
  MIC90: 182 µM (≈ 51.5 µg/mL)
[7]
  solubility: Insoluble

## CCn1cc(C(=O)O)c(=O)c2cc([N+](=O)[O-])c3cccnc3c21
[1]
  MIC90: 5.84 µM (≈ 1.83 µg/mL)
[2]
  MIC90: 21.4 µM (≈ 6.69 µg/mL)
Mycolicibacterium aurum
  MIC90: 10.7 µM (≈ 3.34 µg/mL)
Mycobacterium marinum
  MIC90: 1.3 µM (≈ 0.407 µg/mL)
Pseudomonas aeruginosa
  MIC90: > 100 µM
Acinetobacter baumannii
  MIC90: 93.4 µM (≈ 29.2 µg/mL)
Klebsiella aerogenes
  MIC90: 42.7 µM (≈ 13.4 µg/mL)
Enterobacter cloacae
  MIC90: > 275 µM
Staphylococcus aureus
  MIC90: 10.7 µM (≈ 3.34 µg/mL)
Klebsiella pneumoniae
  MIC90: > 275 µM
Vero
  Activity: Non-Toxic
Macrophage
  Activity: Non-Toxic
[8]
  Activity: 4.19 log10CFU/ml
[9]
  Activity: 3.69 log10CFU/ml
[10]
  Activity: 3.21 log10CFU/ml
[11]
  Activity: 3.24 log10CFU/ml
[7]
  solubility: Insoluble

## CCOC(=O)c1c[nH]c2c(ccc3c([N+](=O)[O-])cc[n+]([O-])c32)c1=O
[1]
  MIC90: 39.5 µM (≈ 13 µg/mL)
[7]
  solubility: Insoluble

## CCOC(=O)c1cn(C)c2c(cc(Br)c3cccnc32)c1=O
[1]
  MIC90: 290 µM (≈ 105 µg/mL)
[7]
  solubility: Insoluble

## CCOC(=O)c1c[nH]c2c(cc([N+](=O)[O-])c3cccnc32)c1=O
[1]
  MIC90: 329 µM (≈ 103 µg/mL)
[7]
  solubility: Insoluble

## CCOC(=O)c1cn(C)c2c(cc(N)c3cccnc32)c1=O
[1]
  MIC90: 92.1 µM (≈ 27.4 µg/mL)
[7]
  solubility: Insoluble

## O=C(O)c1c[nH]c2c(ccc3cccnc32)c1=O
[1]
  MIC90: 112 µM (≈ 27 µg/mL)
[7]
  solubility: Insoluble

## Cn1cc(C(=O)O)c(=O)c2ccc3cccnc3c21
[1]
  MIC90: 25.8 µM (≈ 6.56 µg/mL)
[7]
  solubility: Insoluble

## CCOC(=O)c1cn(CC)c2c(cc([N+](=O)[O-])c3cccnc32)c1=O
[1]
  MIC90: 4.99 µM (≈ 1.7 µg/mL)
[2]
  MIC90: > 100 µM
Mycolicibacterium aurum
  MIC90: > 100 µM
Mycobacterium marinum
  MIC90: 0.61 µM (≈ 0.208 µg/mL)
Pseudomonas aeruginosa
  MIC90: > 100 µM
Acinetobacter baumannii
  MIC90: > 100 µM
Klebsiella aerogenes
  MIC90: 314 µM (≈ 107 µg/mL)
Enterobacter cloacae
  MIC90: > 275 µM
Staphylococcus aureus
  MIC90: 19.6 µM (≈ 6.69 µg/mL)
Klebsiella pneumoniae
  MIC90: > 275 µM
Vero
  Activity: Non-Toxic
Macrophage
  Activity: Non-Toxic
[8]
  Activity: 4.42 log10CFU/ml
[9]
  Activity: 3.59 log10CFU/ml
[10]
  Activity: 3.1 log10CFU/ml
[11]
  Activity: 3 log10CFU/ml
[3]
  MIC90: 4.99 µM (≈ 1.7 µg/mL)
[7]
  solubility: Insoluble

## Cn1cc(C(=O)O)c(=O)c2cc([N+](=O)[O-])c3cccnc3c21
[1]
  MIC90: 2.64 µM (≈ 0.79 µg/mL)
[2]
  MIC90: 11.2 µM (≈ 3.35 µg/mL)
Mycolicibacterium aurum
  MIC90: 11.2 µM (≈ 3.35 µg/mL)
Mycobacterium marinum
  MIC90: 0.7 µM (≈ 0.209 µg/mL)
Pseudomonas aeruginosa
  MIC90: > 100 µM
Acinetobacter baumannii
  MIC90: > 100 µM
Klebsiella aerogenes
  MIC90: 44.7 µM (≈ 13.4 µg/mL)
Enterobacter cloacae
  MIC90: > 275 µM
Staphylococcus aureus
  MIC90: 22.4 µM (≈ 6.69 µg/mL)
Klebsiella pneumoniae
  MIC90: > 275 µM
Vero
  Activity: Non-Toxic
Macrophage
  Activity: Non-Toxic
[8]
  Activity: 3.78 log10CFU/ml
[9]
  Activity: 3.65 log10CFU/ml
[10]
  Activity: 2.77 log10CFU/ml
[11]
  Activity: 3.01 log10CFU/ml
[3]
  MIC90: 2.64 µM (≈ 0.79 µg/mL)
[7]
  solubility: Insoluble
[12]
  inhibition: Active
[13]
  inhibition: Active
[14]
  inhibition: Active
[15]
  inhibition: Active
[16]
  inhibition: Active

## Cn1cc(C(N)=O)c(=O)c2cc([N+](=O)[O-])c3cccnc3c21
[1]
  MIC90: 1.4 µM (≈ 0.418 µg/mL)
[7]
  solubility: Insoluble
